Data reported in ChEMBL document CHEMBL4513216, “Probing the Open Global Health Chemical Diversity Library for Multistage-Active Starting Points for Next-Generation Antimalarials” (ACS Infect Dis, 2020).

Assay: Toxicity liver stage against HepG2, at 10uM
Assay type: cell-based
Design: test concentration 10 uM, cell line HepG2-A16-CD81EGFP
Details: human, HepG2-A16-CD81EGFP cells; read-out: INHIBITION
Method in brief: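 Uninfected HepG2-A16-CD81EGFP cells, 3 × 10^3 per well, 1536-well, plated on prespotted compound at 10 μM final, parasite-free screening media added to match infected plates; puromycin 10 μM positive, DMSO 0.5% negative; run in parallel with 48 h PbLuc assay at 37 °C, 5% CO2; viability by CellTiter-Glo luminescence, normalized to controls.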

| SMILES | cytotoxicity at 10 µM |
| --- | --- |
| CSCc1noc(-c2ccc(C)c(N3CCNC3=O)c2)n1 | -8.77% |
| COCCc1noc(CN2CCCCC2Cn2cncn2)n1 (stereo not given) | -1.9% |
| Cc1nn(C)c2ncnc(NCC(O)CN3CCCCC3)c12 (stereo not given) | 1.2% |
| CCc1cc(-c2ccnc3c2ccn3C)nc(N2CCOCC2)n1 | -7.09% |
| CCOc1ccc(NC(=O)c2cnc(N3CCCC3)nc2C)cc1 | -7.81% |
| COc1ccccc1Oc1ncccc1CNC(=O)C(C)CN (stereo not given) | 0.884% |
| CC(C)S(=O)(=O)Cc1cccc(NC(=O)c2ccc[nH]2)c1 | -0.118% |
| c1cnn(CCCO[C@@H]2CC[C@H]3[C@H]2OCCN3CC2CCOCC2)c1 | 7.77% |
| Cc1ccc(OC2(C(=O)O)CCN(C/C=C/c3ccco3)CC2)cn1 | -1.64% |
| O=C(C1CC1)N1CCC[C@]2(C[C@@H](OCc3ccncc3)CO2)C1 | 6.46% |
| CC(C)CC(=O)NS(=O)(=O)c1ccc(C#N)cc1C(F)(F)F | -8.64% |
| CC(=O)c1cccc(OC(C)C(=O)Nc2cnn(CCN(C)C)c2)c1 (stereo not given) | 3.45% |
| Cn1ccnc1CN1CCOC(Cc2ccccc2)C1 (stereo not given) | -0.479% |
| CNc1nc2cn(-c3cccc(OC)c3)c(=O)c-2c[nH]1 | 6.04% |
| O=C(Nc1cccc(F)c1)N1CCN(Cc2noc(C3CC3)n2)CC1 | 3.8% |
| COc1ccccc1OC1CN(C(=O)c2c(C)nc3ccc(C)cn23)C1 | -0.376% |
| CC(C)OCCC(=O)Nc1c(-c2ccc(F)cc2)ncn1C | -3.41% |
| O=C(CCn1cc(Cl)cn1)Nc1ccc2c(c1)OCCO2 | -2.18% |
| CN(C)C(=O)CN1CCC2(COCc3cnc(-c4ccccc4)nc32)C1 (stereo not given) | -96.7% |
| CC(C)n1cnnc1CN(C)Cc1cnc(-c2ccccn2)nc1 | 11.9% |
| Cc1nc(CN2CCCN(C(=O)c3sccc3C#N)CC2)cs1 | -7.98% |
| COCc1ccc(C(=O)N2CCN(CCS(C)(=O)=O)CC2)cc1 | -1.33% |
| O=C1CC(NS(=O)(=O)c2ccc(Br)cc2)CN1 (stereo not given) | -0.154% |
| O=C(c1cnccn1)N1CCCC(Cc2ccccn2)C1 (stereo not given) | 6.95% |
| O=C(Cn1ccc(=O)cc1)N1C[C@@H]2CC[C@H]1CN(c1ncccn1)C2 | 4.52% |
| c1csc(CN(Cc2ccsc2)CC2CCCO2)n1 (stereo not given) | -1.32% |
| COc1ccccc1CN(Cc1cccnc1)Cc1nccs1 | -1.53% |
| OCCN1CCC(CNCc2ccc(N3CCCCC3)cc2)CC1 | -3% |

| SMILES | cytotoxicity at 10 µM |
| --- | --- |
| Cc1cnc(CNc2ncc(C)c(-c3cnn(C)c3)n2)cn1 | 7.86% |
| CC(=O)N1CCN(C(=O)CN2CCN(c3cccc(C)c3)CC2)CC1 | -1.75% |
| CC1CCCCN1CCNC(=O)c1scnc1Cl (stereo not given) | -6.27% |
| Cc1cc(C(=O)NS(=O)(=O)Cc2ccon2)c(C)n1C(C)C | -2.17% |
| O=C(NCCC1COc2ccccc2O1)c1ccc(-c2cc[nH]n2)nc1 (stereo not given) | -6.84% |
| CCCNC(=O)c1nn(CC)cc1NC(=O)C(C)n1ncc(Cl)c1C (stereo not given) | 7.19% |
| O=S(=O)(NCCCn1cncn1)c1ccc2c(c1)CCC2 | 3.03% |
| Cc1ccccc1C(=O)N1Cc2c(Cn3ccnc3)nn(C)c2C1 | -72.1% |
| O=C(CCNC(=O)N1CCC(c2ccccc2)C1)N1CCCCC1 (stereo not given) | -3.41% |
| CCCNC(=O)Cc1c(C)nc2c(c1C)c(=O)[nH]n2C | 11.4% |
| O=C(O)CCc1cc2n(n1)CCCN(C(=O)c1ccc3cc[nH]c3c1)C2 | -13.3% |
| COc1ccccc1NC(=O)CSC1CCc2ccccc2NC1=O (stereo not given) | 20% |
| CC(C)OCc1ncn2c1CN(CCO)CCC2 | 8.37% |
| c1cnc(N2CC3(CCN(C4CCOC4)CC3)c3ccccc32)nc1 (stereo not given) | -4.2% |
| Cc1nn(C)c(C)c1C1CCCN1c1ncnc2c1CCC2 (stereo not given) | 13.1% |
| CC(C)NC(=O)NC[C@H]1OC[C@@H](NCc2cccs2)[C@@H]1O | -1.48% |
| CCc1noc(CN2CCCC2c2noc(C3CC3)n2)n1 (stereo not given) | -3.76% |
| O=C(Cc1cccs1)N1C[C@H]2CC[C@@H](C1)N(Cc1ccccn1)C2=O | 1.07% |
| Cc1cc(C)cc(CCC(=O)NC(C)c2nnn[nH]2)c1 (stereo not given) | 0.686% |
| Cc1nc(-c2ccc(CC(=O)N3CCNC(=O)C3)cc2)cs1 | 6.14% |
| Cc1ccc(-c2cc(CNCCn3cc(C)cn3)on2)cc1 | -7.22% |
| CN1C(=O)CC(c2cnn(C)c2)C12CCN(C(=O)c1ccnnc1)CC2 (stereo not given) | -74.4% |
| CC(C)Nc1nc(N2CCCC2)nc2c1CCN(S(C)(=O)=O)CC2 | 6.43% |
| CCN(Cc1ccc(F)c(F)c1)Cc1nc2c(cnn2C)c(=O)[nH]1 | -4.18% |
| COCCS(=O)(=O)NCC(C)c1cccc(C)c1 (stereo not given) | 2.03% |
| Cc1ccc(-c2nc(C(=O)N(C)CC(=O)N3CCCC3)cs2)c(C)c1 | -2.28% |
| CCc1noc(C)c1C(=O)N1CCCC1c1c(C)nn(C)c1C (stereo not given) | -6.97% |
